Each block holds one molecule with its values, some of them ahead of it.
Columns and labels:
[1] = target: CYP2D6 (Homo sapiens, UniProt P10635); test: Inhibition of CYP2D6 at 10 uM; type: ADME
[2] = target: Platelet-derived growth factor receptor beta (Homo sapiens) (UniProt P09619); test: Inhibition of human PDGFRbeta at 20 uM by FRET assay
[3] = target: Casein kinase II subunit alpha (Homo sapiens) (UniProt P68400); test: Inhibition of human CK2alpha1 at 20 uM by FRET assay
[4] = target: Tyrosine-protein kinase SYK (Homo sapiens) (UniProt P43405); test: Inhibition of human SYK at 20 uM by FRET assay
[5] = target: Protein kinase C beta type (Homo sapiens) (UniProt P05771); test: Inhibition of human PKCbeta1 at 20 uM by FRET assay
[6] = target: Insulin-like growth factor 1 receptor (Homo sapiens) (UniProt P08069); test: Inhibition of human IGF1R at 20 uM by FRET assay
[7] = target: Vascular endothelial growth factor receptor 2 (Homo sapiens) (UniProt P35968); test: Inhibition of human KDR at 20 uM by FRET assay
[8] = target: Serine/threonine-protein kinase Chk1 (Homo sapiens) (UniProt O14757); test: Inhibition of human CHK1 at 20 uM by FRET assay
[9] = target: Mast/stem cell growth factor receptor Kit (Homo sapiens) (UniProt P10721); test: Inhibition of human KIT at 20 uM by FRET assay
[10] = target: Tyrosine-protein kinase BTK (Homo sapiens) (UniProt Q06187); test: Inhibition of human BTK at 20 uM by FRET assay
[11] = target: Rho-associated protein kinase 1 (Homo sapiens) (UniProt Q13464); test: Inhibition of human ROCK1 at 20 uM by FRET assay
[12] = target: Mitogen-activated protein kinase 12 (Homo sapiens) (UniProt P53778); test: Inhibition of human p38-gamma at 20 uM by FRET assay
[13] = target: Tyrosine-protein kinase ABL1 (Homo sapiens) (UniProt P00519); test: Inhibition of human ABL1 at 20 uM by FRET assay
[14] = target: Glycogen synthase kinase-3 beta (Homo sapiens) (UniProt P49841); test: Inhibition of human GSK3-beta at 20 uM by FRET assay
[15] = target: Mitogen-activated protein kinase 8 (Homo sapiens) (UniProt P45983); test: Inhibition of human JNK1 at 20 uM by FRET assay
[16] = target: Proto-oncogene tyrosine-protein kinase Src (Homo sapiens) (UniProt P12931); test: Inhibition of human SRC at 20 uM by FRET assay
[17] = target: RAC-alpha serine/threonine-protein kinase (Homo sapiens) (UniProt P31749); test: Inhibition of human AKT1 at 20 uM by FRET assay
[18] = target: Aurora kinase A (Homo sapiens) (UniProt O14965); test: Inhibition of human Aurora A at 20 uM by FRET assay
[19] = target: Proto-oncogene tyrosine-protein kinase receptor Ret (Homo sapiens) (UniProt P07949); test: Inhibition of human RET at 20 uM by FRET assay
[20] = target: High affinity nerve growth factor receptor (Homo sapiens) (UniProt P04629); test: Inhibition of human NTRK1 at 20 uM by FRET assay
[21] = target: Hepatocyte growth factor receptor (Homo sapiens) (UniProt P08581); test: Inhibition of human MET at 20 uM by FRET assay
[22] = target: Serine/threonine-protein kinase PAK 4 (Homo sapiens) (UniProt O96013); test: Inhibition of human PAK4 at 20 uM by FRET assay
[23] = target: Angiopoietin-1 receptor (Homo sapiens) (UniProt Q02763); test: Inhibition of human TEK at 20 uM by FRET assay
[24] = target: Casein kinase I isoform gamma-2 (Homo sapiens) (UniProt P78368); test: Inhibition of human CK1gamma2 at 20 uM by FRET assay
[25] = target: Mitogen-activated protein kinase 11 (Homo sapiens, UniProt Q15759); test: Inhibition of p38beta by FRET assay
[26] = target: Ephrin type-A receptor 2 (Homo sapiens) (UniProt P29317); test: Inhibition of human EPHA2 at 20 uM by FRET assay
[27] = Selectivity ratio for IC50 of p38alpha to IC50 of p38beta
[28] = target: Dual specificity tyrosine-phosphorylation-regulated kinase 3 (Homo sapiens) (UniProt O43781); test: Inhibition of human DYRK3 at 20 uM by FRET assay
[29] = target: T1, Mitogen-activated protein kinase kinase kinase kinase 4 (Homo sapiens, UniProt O95819); test: Inhibition of human MAP4K4 by FRET assay
[30] = target: Serine/threonine-protein kinase mTOR (Homo sapiens) (UniProt P42345); test: Inhibition of human FRAP1 at 20 uM by FRET assay
[31] = target: Serine/threonine-protein kinase PLK1 (Homo sapiens) (UniProt P53350); test: Inhibition of human PLK1 at 20 uM by FRET assay
[32] = target: RAF proto-oncogene serine/threonine-protein kinase (Homo sapiens) (UniProt P04049); test: Inhibition of human RAF1 at 20 uM by FRET assay
[33] = target: Receptor tyrosine-protein kinase erbB-2 (Homo sapiens) (UniProt P04626); test: Inhibition of human ERBB2 at 20 uM by FRET assay
[34] = target: Mitogen-activated protein kinase 1 (Homo sapiens) (UniProt P28482); test: Inhibition of human ERK2 at 20 uM by FRET assay
[35] = target: Receptor-type tyrosine-protein kinase FLT3 (Homo sapiens) (UniProt P36888); test: Inhibition of human FLT3 at 20 uM by FRET assay
[36] = target: Ribosomal protein S6 kinase beta-1 (Homo sapiens) (UniProt P23443); test: Inhibition of human p70S6K at 20 uM by FRET assay
How it was run: (§1)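 Single-point screen at one fixed concentration, run across a panel of 53 additional human kinases, which includes this enzyme.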

[37] = target: Tyrosine-protein kinase JAK3 (Homo sapiens) (UniProt P52333); test: Inhibition of human JAK3 at 20 uM by FRET assay
[38] = target: Insulin receptor (Homo sapiens) (UniProt P06213); test: Inhibition of human INSR at 20 uM by FRET assay
[39] = target: Tyrosine-protein kinase Lck (Homo sapiens) (UniProt P06239); test: Inhibition of human LCK at 20 uM by FRET assay
[40] = target: T2, Mitogen-activated protein kinase 14 (Homo sapiens, UniProt Q16539); test: Inhibition of p38alpha at 10 uM by FRET assay
How it was run: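 Single-concentration screen against p38α, read at a fixed 60 min time-point. Reported as percent inhibition from tests run in duplicate.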

[41] = target: Inhibitor of nuclear factor kappa-B kinase subunit beta (Homo sapiens) (UniProt O14920); test: Inhibition of human IKK-beta at 20 uM by FRET assay
[42] = target: Epidermal growth factor receptor (Homo sapiens) (UniProt P00533); test: Inhibition of human EGFR at 20 uM by FRET assay
[43] = target: Mitogen-activated protein kinase 13 (Homo sapiens) (UniProt O15264); test: Inhibition of human p38delta at 20 uM by FRET assay; how it was run: as §1
[44] = target: Ribosomal protein S6 kinase alpha-3 (Homo sapiens) (UniProt P51812); test: Inhibition of human RPS6KA3 at 20 uM by FRET assay
[45] = target: Serine/threonine-protein kinase pim-1 (Homo sapiens) (UniProt P11309); test: Inhibition of human PIM1 at 20 uM by FRET assay
[46] = target: Serine/threonine-protein kinase MARK2 (Homo sapiens) (UniProt Q7KZI7); test: Inhibition of human MARK2 at 20 uM by FRET assay
[47] = target: Interleukin-1 receptor-associated kinase 4 (Homo sapiens) (UniProt Q9NWZ3); test: Inhibition of human IRAK4 at 20 uM by FRET assay
[48] = target: Activin receptor type-1B (Homo sapiens) (UniProt P36896); test: Inhibition of human ALK4 at 20 uM by FRET assay
[49] = target: Mitogen-activated protein kinase 9 (Homo sapiens) (UniProt P45984); test: Inhibition of human JNK2 at 20 uM by FRET assay
[50] = target: Serine/threonine-protein kinase Nek1 (Homo sapiens) (UniProt Q96PY6); test: Inhibition of human NEK1 at 20 uM by FRET assay
[51] = target: T1, Mitogen-activated protein kinase kinase kinase kinase 4; test: Inhibition of human MAP4K4 at 20 uM by FRET assay
[52] = target: T2, Mitogen-activated protein kinase 14; test: Inhibition of p38alpha by FRET assay
[53] = target: Cyclin-dependent kinase 1/cyclin B (Homo sapiens) (UniProt P06493+P14635+Q8WWL7+O95067); test: Inhibition of human CDK1/cyclin B at 20 uM by FRET assay; type: protein-complex assay
[54] = target: MAP kinase-activated protein kinase 2 (Homo sapiens) (UniProt P49137); test: Inhibition of human MAPKAPK2 at 20 uM by FRET assay
[55] = target: Fibroblast growth factor receptor 1 (Homo sapiens) (UniProt P11362); test: Inhibition of human FGFR1 at 20 uM by FRET assay
[56] = target: cAMP-dependent protein kinase catalytic subunit alpha (Homo sapiens) (UniProt P17612); test: Inhibition of human PRKACA at 20 uM by FRET assay
[57] = target: Dual specificity mitogen-activated protein kinase kinase 1 (Homo sapiens) (UniProt Q02750); test: Inhibition of human MEK1 at 20 uM by FRET assay

T2 sequence (Q16539 whole entry): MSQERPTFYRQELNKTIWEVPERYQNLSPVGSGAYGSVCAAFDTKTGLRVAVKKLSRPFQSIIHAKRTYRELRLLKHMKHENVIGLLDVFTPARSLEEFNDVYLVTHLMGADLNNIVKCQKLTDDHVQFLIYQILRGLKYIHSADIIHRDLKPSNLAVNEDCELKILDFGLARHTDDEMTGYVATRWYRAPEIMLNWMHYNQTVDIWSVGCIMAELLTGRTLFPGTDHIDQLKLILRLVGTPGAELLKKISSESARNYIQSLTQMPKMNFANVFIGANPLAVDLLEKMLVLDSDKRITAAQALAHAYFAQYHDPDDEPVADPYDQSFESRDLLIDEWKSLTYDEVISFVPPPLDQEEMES
CYP2D6, sequence (P10635 whole entry): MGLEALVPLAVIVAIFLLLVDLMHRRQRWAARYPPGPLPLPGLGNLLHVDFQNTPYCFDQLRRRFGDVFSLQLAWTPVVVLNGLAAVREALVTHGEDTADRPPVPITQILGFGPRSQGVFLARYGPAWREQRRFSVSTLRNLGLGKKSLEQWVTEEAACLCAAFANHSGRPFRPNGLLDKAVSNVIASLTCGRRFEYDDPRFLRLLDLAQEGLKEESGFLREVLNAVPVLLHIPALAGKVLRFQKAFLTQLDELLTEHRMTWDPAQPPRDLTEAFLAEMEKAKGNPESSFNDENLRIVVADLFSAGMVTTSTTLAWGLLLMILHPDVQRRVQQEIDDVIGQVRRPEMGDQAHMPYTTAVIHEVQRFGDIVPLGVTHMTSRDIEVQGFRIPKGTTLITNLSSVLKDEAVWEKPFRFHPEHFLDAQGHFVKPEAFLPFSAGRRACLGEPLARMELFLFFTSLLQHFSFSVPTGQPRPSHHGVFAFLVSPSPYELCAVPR
Insulin receptor (Homo sapiens), sequence (P06213 28-758 limits assumed): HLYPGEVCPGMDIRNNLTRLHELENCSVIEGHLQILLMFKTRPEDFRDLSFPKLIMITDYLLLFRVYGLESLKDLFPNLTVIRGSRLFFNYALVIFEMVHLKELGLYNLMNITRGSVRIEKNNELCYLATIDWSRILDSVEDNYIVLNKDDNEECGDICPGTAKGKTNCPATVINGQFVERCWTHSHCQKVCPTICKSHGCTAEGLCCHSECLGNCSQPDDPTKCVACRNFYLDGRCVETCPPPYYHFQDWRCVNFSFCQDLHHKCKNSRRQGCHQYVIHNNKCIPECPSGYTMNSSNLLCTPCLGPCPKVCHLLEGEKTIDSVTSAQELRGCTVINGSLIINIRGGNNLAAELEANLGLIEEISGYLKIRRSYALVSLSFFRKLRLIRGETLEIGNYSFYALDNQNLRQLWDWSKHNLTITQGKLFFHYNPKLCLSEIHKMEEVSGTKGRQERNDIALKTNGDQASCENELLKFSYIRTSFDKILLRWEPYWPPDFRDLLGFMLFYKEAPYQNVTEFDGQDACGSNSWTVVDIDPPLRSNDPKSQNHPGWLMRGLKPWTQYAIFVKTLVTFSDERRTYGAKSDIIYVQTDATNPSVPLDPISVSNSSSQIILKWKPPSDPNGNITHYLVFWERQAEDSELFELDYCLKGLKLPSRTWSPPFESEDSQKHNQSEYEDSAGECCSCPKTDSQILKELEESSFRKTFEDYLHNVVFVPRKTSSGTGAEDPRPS
Insulin receptor (Homo sapiens), sequence (P06213 763-1382 limits assumed): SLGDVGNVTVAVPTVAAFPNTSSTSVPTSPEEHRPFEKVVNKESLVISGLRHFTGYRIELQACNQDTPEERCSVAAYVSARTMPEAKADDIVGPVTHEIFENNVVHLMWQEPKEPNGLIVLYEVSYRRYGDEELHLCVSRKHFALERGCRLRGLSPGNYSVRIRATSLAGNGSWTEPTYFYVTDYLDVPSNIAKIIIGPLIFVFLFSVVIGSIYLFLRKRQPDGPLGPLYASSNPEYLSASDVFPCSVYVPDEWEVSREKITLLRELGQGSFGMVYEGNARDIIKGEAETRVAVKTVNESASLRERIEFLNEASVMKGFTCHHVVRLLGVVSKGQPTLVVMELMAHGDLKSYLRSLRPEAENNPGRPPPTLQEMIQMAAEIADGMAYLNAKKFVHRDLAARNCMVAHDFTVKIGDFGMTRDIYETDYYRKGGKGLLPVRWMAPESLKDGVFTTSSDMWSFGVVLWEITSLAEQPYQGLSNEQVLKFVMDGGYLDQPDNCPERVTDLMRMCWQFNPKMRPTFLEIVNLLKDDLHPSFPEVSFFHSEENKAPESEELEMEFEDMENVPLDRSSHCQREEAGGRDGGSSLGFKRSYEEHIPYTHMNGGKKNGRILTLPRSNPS
Serine/threonine-protein kinase PLK1 (Homo sapiens), sequence (P53350 whole entry): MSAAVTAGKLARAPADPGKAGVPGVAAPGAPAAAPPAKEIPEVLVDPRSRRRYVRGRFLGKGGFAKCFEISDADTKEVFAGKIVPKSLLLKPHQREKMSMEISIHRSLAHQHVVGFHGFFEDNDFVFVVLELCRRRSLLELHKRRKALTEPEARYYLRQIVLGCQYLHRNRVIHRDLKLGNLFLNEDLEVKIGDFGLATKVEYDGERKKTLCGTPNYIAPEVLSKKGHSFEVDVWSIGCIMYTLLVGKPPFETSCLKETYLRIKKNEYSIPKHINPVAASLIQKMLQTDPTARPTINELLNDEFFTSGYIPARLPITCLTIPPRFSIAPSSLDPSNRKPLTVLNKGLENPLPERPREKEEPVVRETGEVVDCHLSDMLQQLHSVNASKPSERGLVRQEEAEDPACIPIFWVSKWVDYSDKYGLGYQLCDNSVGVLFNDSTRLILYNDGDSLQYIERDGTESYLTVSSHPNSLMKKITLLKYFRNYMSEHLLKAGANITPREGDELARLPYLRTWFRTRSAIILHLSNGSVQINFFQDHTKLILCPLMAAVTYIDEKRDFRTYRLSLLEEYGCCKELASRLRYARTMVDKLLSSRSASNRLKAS
Angiopoietin-1 receptor (Homo sapiens), sequence (Q02763 whole entry, canonical isoform): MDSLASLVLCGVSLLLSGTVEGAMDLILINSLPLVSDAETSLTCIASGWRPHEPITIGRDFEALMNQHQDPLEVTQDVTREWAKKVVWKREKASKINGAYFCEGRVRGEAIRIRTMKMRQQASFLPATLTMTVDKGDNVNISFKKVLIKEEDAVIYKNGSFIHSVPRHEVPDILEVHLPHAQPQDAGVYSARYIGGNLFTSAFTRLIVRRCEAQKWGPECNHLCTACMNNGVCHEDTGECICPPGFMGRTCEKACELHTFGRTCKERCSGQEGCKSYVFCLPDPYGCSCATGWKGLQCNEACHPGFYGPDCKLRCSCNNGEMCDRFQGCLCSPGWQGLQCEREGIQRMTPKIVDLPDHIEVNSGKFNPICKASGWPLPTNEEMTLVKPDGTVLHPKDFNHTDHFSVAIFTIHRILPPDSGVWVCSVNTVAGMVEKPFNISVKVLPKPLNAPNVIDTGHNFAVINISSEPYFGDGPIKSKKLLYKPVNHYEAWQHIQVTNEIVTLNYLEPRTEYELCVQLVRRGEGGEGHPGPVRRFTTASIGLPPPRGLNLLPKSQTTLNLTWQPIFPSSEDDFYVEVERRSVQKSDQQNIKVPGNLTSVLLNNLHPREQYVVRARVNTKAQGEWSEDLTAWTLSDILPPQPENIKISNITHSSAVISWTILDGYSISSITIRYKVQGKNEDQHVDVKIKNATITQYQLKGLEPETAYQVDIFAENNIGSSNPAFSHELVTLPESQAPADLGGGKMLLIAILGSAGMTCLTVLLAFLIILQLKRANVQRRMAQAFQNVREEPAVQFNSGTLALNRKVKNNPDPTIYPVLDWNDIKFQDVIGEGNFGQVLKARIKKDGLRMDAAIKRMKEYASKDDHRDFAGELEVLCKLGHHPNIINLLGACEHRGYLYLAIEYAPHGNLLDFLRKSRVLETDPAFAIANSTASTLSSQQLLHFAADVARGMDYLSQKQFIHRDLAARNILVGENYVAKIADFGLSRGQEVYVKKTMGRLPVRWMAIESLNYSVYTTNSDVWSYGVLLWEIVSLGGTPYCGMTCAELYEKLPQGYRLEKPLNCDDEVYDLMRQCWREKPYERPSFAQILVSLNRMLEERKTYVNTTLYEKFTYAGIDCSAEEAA
Proto-oncogene tyrosine-protein kinase Src (Homo sapiens), sequence (P12931 2-536 limits assumed): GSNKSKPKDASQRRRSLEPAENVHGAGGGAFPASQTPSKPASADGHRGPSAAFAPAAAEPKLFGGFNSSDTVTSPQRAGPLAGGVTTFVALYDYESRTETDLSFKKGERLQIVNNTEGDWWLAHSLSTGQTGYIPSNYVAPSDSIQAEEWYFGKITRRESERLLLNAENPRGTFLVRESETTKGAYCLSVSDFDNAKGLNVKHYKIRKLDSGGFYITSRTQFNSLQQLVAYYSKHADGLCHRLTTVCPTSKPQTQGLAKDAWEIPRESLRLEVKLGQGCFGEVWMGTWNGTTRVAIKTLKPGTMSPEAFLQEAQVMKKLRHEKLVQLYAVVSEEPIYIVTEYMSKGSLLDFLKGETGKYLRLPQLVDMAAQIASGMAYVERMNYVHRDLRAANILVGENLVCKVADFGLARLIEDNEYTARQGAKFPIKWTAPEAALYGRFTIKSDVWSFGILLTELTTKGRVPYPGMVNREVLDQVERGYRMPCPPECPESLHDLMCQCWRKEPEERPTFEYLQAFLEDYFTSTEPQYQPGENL
Casein kinase II subunit alpha (Homo sapiens), sequence (P68400 whole entry, looked up): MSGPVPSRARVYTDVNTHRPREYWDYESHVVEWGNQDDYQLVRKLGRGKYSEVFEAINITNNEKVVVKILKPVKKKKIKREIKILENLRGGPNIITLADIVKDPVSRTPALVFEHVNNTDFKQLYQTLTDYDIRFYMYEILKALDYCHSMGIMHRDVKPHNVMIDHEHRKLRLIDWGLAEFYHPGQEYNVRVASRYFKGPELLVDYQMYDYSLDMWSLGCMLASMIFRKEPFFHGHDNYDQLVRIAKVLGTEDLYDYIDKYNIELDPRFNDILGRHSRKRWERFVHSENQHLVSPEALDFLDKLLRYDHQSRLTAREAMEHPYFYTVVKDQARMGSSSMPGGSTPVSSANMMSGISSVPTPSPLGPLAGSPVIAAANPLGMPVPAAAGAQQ

Compound: C[S+]([O-])c1ccc(-c2nc(-c3ccncc3)c(-c3ccc(F)cc3)[nH]2)cc1 (stereo not given) [SB-203580]
inhibition at 10 µM [1]: 78%

inhibition [2]: 10% | inhibition [3]: 3% | inhibition [4]: 3% | inhibition [5]: 80% | inhibition [6]: -1% | inhibition [7]: 36% | inhibition [8]: 5% | inhibition [9]: 5% | inhibition [10]: 9% | inhibition [11]: 15% | inhibition [12]: 14% | inhibition [13]: 15% | inhibition [14]: 44% | inhibition [15]: 21% | inhibition [16]: 27% | inhibition [17]: 29% | inhibition [18]: 7% | inhibition [19]: 21% | inhibition [20]: 1% | inhibition [21]: 11% | inhibition [22]: 8% | inhibition [23]: 5% | inhibition [24]: 36% | IC50 [25]: 5400 nM | inhibition [26]: 23% | Ratio IC50 [27]: > 25 | inhibition [28]: 8% | IC50 [29]: 4200 nM | inhibition [30]: 6% | inhibition [31]: 7% | inhibition [32]: 82% | inhibition [33]: 41% | inhibition [34]: 6% | inhibition [35]: 17% | inhibition [36]: 7% | inhibition [37]: 4% | inhibition [38]: 7% | inhibition [39]: 48% | inhibition [40]: 100% | inhibition [41]: 5% | inhibition [42]: 84% | inhibition [43]: 12% | inhibition at 10 µM [1]: 4% | inhibition [44]: 0% | inhibition [45]: 3% | inhibition [46]: 14% | inhibition [47]: 1% | inhibition [48]: 72% | inhibition [49]: 88% | inhibition [50]: 11% | inhibition [51]: 92% | IC50 [52]: 200 nM | inhibition [53]: 3% | inhibition [54]: 3% | inhibition [55]: 8% | inhibition [56]: 50% | inhibition [57]: 10%
Compound: C#Cn1c(C#CCCO)nc(-c2ccc(F)cc2)c1-c1ccncc1

inhibition [40]: 83%
Compound: OCC#Cc1nc(-c2ccc(F)cc2)c(-c2ccncc2)n1C#Cc1ccccc1

inhibition [40]: 19%
Compound: C#Cc1nc(-c2ccncc2)c(-c2ccc(F)cc2)n1C#Cc1ccccc1

inhibition [40]: 53%
Compound: OCCC#Cc1nc(-c2ccncc2)c(-c2ccc(F)cc2)n1C#Cc1ccccc1

inhibition [40]: 75%
Compound: OCCC#Cc1nc(-c2ccc(F)cc2)c(-c2ccncc2)n1C#Cc1ccccc1

IC50 [52]: 370 nM
Compound: OCCc1cc(Cl)n2c(-c3ccncc3)c(-c3ccc(F)cc3)nc2c1

inhibition [40]: 28%
Compound: C#Cc1nc(-c2ccc(F)cc2)c(-c2ccncc2)n1C#Cc1ccccc1

inhibition [40]: 63%
Compound: OCC#Cc1nc(-c2ccncc2)c(-c2ccc(F)cc2)n1C#Cc1ccccc1
